The EternaBench riboswitch data

Test system: MS2 coat protein
Assay: apparent Kd, MS2 coat protein; higher = weaker binding; RNA-MaP array; FMN 200 µM where present
Method in brief: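 Two titrations, one without ligand and one with constant ligand, were run with SNAP-549-labelled MS2 coat protein from 0.7 or 1.5 nM, doubling to 3 µM. The targets were designs transcribed by stalled E. coli RNA polymerase on Illumina sequencing-chip clusters, in 100 mM Tris-HCl pH 7.5, 80 mM KCl, 4 mM MgCl2, BSA, DTT, yeast tRNA and Tween-20. The apparent Kd is the median of filtered per-cluster binding-curve fits, with green signal normalised to red-channel RNA signal and control-cluster median Fmax.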

[1] = designed as: OFF switch for flavin mononucleotide, no ligand
[2] = ligand present: flavin mononucleotide, designed as: OFF switch for flavin mononucleotide
[3] = designed as: ON switch for flavin mononucleotide, no ligand
[4] = ligand present: flavin mononucleotide, designed as: ON switch for flavin mononucleotide

Sequence: GGAGAUUACUCAGGAUAUCGCUAGACCUACAUGAGGAUCACCCAUGUGGGUGACGCGGUGGGCUACGAGAAGGGAGAAGUGCCC
- apparent Kd [1]: 8.9 nM
- apparent Kd [2]: 8.53 nM

Sequence: GGAGCACACAUUAACAUGAGGAUCACCCAUGUCAAAAGACAUGAGGAUAUGGAUCCGAAAAGGAUCCAGAAGGCAUUGUGCUCC
- apparent Kd [3]: 372 nM
- apparent Kd [4]: 28.2 nM

Sequence: GGAGCACAUGAAUACAUGAGGAUCACCCAUGUCGAAUGAUAUGAGGAUAUGCAUCGGAAAACGAUGUAGAAGGCAUAGUGCUCC
- apparent Kd [3]: 60 nM
- apparent Kd [4]: 11.4 nM

Sequence: GGAGCGAGCACAGGAUAUAAGCUAACGGUUAGUUUAGAAGGGUGGGAUCAGACAUGAGGAUCACCCAUGUGUGUUUUUGCUCCA
- apparent Kd [3]: 128 nM
- apparent Kd [4]: 314 nM

Sequence: GGAGCUCCCAUUAACAUGAGGAUCACCCAUGUCAAAAGACAUGAGGAUAUGGUACCUAAUUGGUACCAGAAGGCAUGGAGCUCC
- apparent Kd [3]: 1180 nM
- apparent Kd [4]: 107 nM

Sequence: GGAGCUCCUGACAUGAGGAUCACCCAUGUUCACUUAUUAAAUCAGGAUAUCGUCGCGAAACGCGACGAGAAGGGAUAUGCUCCU
- apparent Kd [3]: 7.55 nM
- apparent Kd [4]: 7.05 nM

Sequence: GGAGGACAUGAGGAUCACCCAUGUGGAUGAACGCUAGGAUAUGCGUGCAGGAAGAGUGGAGCAGAAGGAGUGGGAU
- apparent Kd [3]: 26.4 nM
- apparent Kd [4]: 19.3 nM

Sequence: GGAUAGGACAGAGGAUAUACGGAUAGGAUCUACUAUCUUCCUUAAAUAACAUGAGGAUCACCCAUGUAGAAGGCUGUCCUAUCG
- apparent Kd [1]: 18.6 nM
- apparent Kd [2]: 67.9 nM

Sequence: GGAUAGGACAGAGGAUAUACGUGCUACAGAUACUAGCAAAAUUUCCUCACAUGAGGAUCACCCAUGUAGAAGGCUGUCCUAUCG
- apparent Kd [1]: 19.3 nM
- apparent Kd [2]: 405 nM

Sequence: GGAUAGGACAGAGGAUAUACGUGCUAGAGAUACUACCAAAAUUUCCUCACAUGAGGAUCACCCAUGUAGAAGGCUGUCCUAUCG
- apparent Kd [1]: 180 nM
- apparent Kd [2]: 143 nM

Sequence: GGAUAGGACAGAGGAUAUACGUGCUAGAGAUACUAGCAAAAUUUCCUCACAUGAGGAUCACCCAUGUAGAAGGCUGUCCUAACG
- apparent Kd [1]: 14.7 nM
- apparent Kd [2]: 497 nM

Sequence: GGAUAGGACAGAGGAUAUACGUGCUAGAGAUACUAGCAAAAUUUCCUCACAUGAGGAUCACCCAUGUAGAAGGCUGUCCUAGCG
- apparent Kd [1]: 15.7 nM
- apparent Kd [2]: 376 nM

Sequence: GGAUAGGACAGAGGAUAUACGUGCUAGAGAUACUAGCAAAAUUUCCUCACAUGAGGAUCACCCAUGUAGAAGGCUGUCCUAUCC
- apparent Kd [1]: 18.5 nM
- apparent Kd [2]: 435 nM

Sequence: GGAUAGGACAGAGGAUAUACGUGCUAGAGAUACUAGCUAAAUUUCCUCACAUGAGGAUCACCCAUGUAGAAGGCUGUCCUAUCG
- apparent Kd [1]: 15 nM
- apparent Kd [2]: 412 nM

Sequence: GGAUAGGACAGAGGAUAUACGUGCUAGGGAUACUAGCAAAAUUUCCUCACAUGAGGAUCACCCAUGUAGAAGGCUGUCCUAUCG
- apparent Kd [1]: 16.1 nM
- apparent Kd [2]: 416 nM

Sequence: GGAUAGGACCGAGGAUAUACGUGCUAGAGAUACUAGCAAAAUUUCCUCACAUGAGGAUCACCCAUGUAGAAGGCUGUCCUAUCG
- apparent Kd [1]: 5.78 nM
- apparent Kd [2]: 12.5 nM

Sequence: GGAUAUGUCGUCUACAUGAGGAUCACCCAUGUUGAUAAACAUGAGGAUAUUGAUAAGAAUUGUAUCGAGAAGGUAUGUAGGUCC
- apparent Kd [3]: 106 nM
- apparent Kd [4]: 89.5 nM

Sequence: GGAUCGAAUGUGAGGAUAUGCUGGUCCUUGGAUCAGCAGAAGGCACAUGAGGAUCACCCAUGUCCAAGCGGUCC
- apparent Kd [1]: 212 nM
- apparent Kd [2]: 559 nM

Sequence: GGAUCGAGUGUGAGGAUAUACCACUGGAUACAGUGGUAGAAGGCACAUGAGGAUCACCCAUGUCUCUACGAUCC
- apparent Kd [1]: 16.1 nM
- apparent Kd [2]: 51.8 nM

Sequence: GGAUGACAAAGUCAUCCAAUACGAACAUGAGGAUCACCCAUGUAGGAUAUGCAUCUCAAAGAGAUGCAGAAGGACAUGUGCCUU
- apparent Kd [1]: 36.9 nM
- apparent Kd [2]: 272 nM

Sequence: GGAUGACAAAGUCAUCCAUUACGAACAUGAGGAUCACCCAUGUAGGAUAUGCUACUCAAAGAGUAGCAGAAGGACAUGUGUCUU
- apparent Kd [1]: 31.2 nM
- apparent Kd [2]: 149 nM

Sequence: GGAUGACAAAGUCAUCCUCAACGGACAUGAGGAUCACCCAUGUAGGAUAUGCUACUCAAAGAGUAGCAGAAGGACAUGUGUCUU
- apparent Kd [1]: 37.3 nM
- apparent Kd [2]: 241 nM
